Calls of active or inactive are those of the source. The rule behind the calls is not given here.
What was measured:
Mus musculus [1] = test: Toxicity in chloroquine-sensitive Plasmodium berghei NK-173 infected Swiss albino mouse assessed as mortality at 76.9 mg/kg, ip qd for 3 days measured up to 4 days; assay type: organism-based; parameters: dose 76.9 mg/kg, route intraperitoneal; settings: in vivo
Summary of the method: (§1)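 Female Swiss albino mice (18–20 g) were infected i.v. on day 0 with 10^6 parasitized RBC in 0.2 ml PBS from a donor mouse, in groups of 10. Dosing was i.p. over days 0–3 and stopped if toxicity appeared. Chloroquine control was 100 µmoles/kg. Giemsa tail smears and RBC counts were taken on days 4, 7, 8, 9, 10 and 14. Mice were followed for deaths.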

Plasmodium berghei [2] = test: Antimalarial activity against chloroquine-sensitive Plasmodium berghei NK-173 infected in Swiss albino mouse assessed as host survival at 76.9 mg/kg, ip qd for 3 days measured on day 30; assay type: functional; settings: NK-173, ip, route intraperitoneal; summary of the method: as §1
Leishmania donovani [3] = test: Antileishmanial activity against amastigotes forms of Leishmania donovani MHOM/ET/67/HU3 infected in Swiss mouse peritoneal macrophages at 20 uM after 5 days; assay type: functional, organism-based
Summary of the method: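 Peritoneal macrophages from female Swiss mice (18–20 g) infected after 24 h with stationary-phase L. donovani promastigotes at 10 parasites per macrophage. Free promastigotes removed at 18 h, then amastigotes treated. Medium with drug renewed at 48 h, stopped at day 5. Percentage of infected macrophages scored microscopically after Giemsa staining. Run in triplicate.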

Mus musculus [4] = test: Toxicity in chloroquine-sensitive Plasmodium berghei NK-173 infected Swiss albino mouse assessed as death day at 100 mg/kg, ip bid for 3 days measured up to 4 days; assay type: organism-based; parameters: dose 100 mg/kg, route intraperitoneal; settings: in vivo; summary of the method: as §1
Plasmodium berghei [5] = test: Antimalarial activity against chloroquine-sensitive Plasmodium berghei NK-173 infected in Swiss albino mouse assessed as quantal survival at 38.5 mg/kg, ip administered 4 times per day for 3 days measured on day 14; assay type: functional, organism-based; parameters: dose 38.5 mg/kg; summary of the method: as §1
Plasmodium berghei [6] = test: Antimalarial activity against chloroquine-sensitive Plasmodium berghei NK-173 infected in Swiss albino mouse assessed as quantal survival at 38.5 mg/kg, ip administered 4 times per day for 3 days measured on day 7; assay type: functional, organism-based; parameters: dose 38.5 mg/kg; summary of the method: as §1
Plasmodium berghei [7] = test: Antimalarial activity against chloroquine-sensitive Plasmodium berghei NK-173 infected in Swiss albino mouse assessed as quantal survival at 38.5 mg/kg, ip qd for 3 days measured on day 9; assay type: functional, organism-based; parameters: dose 38.5 mg/kg; summary of the method: as §1
Plasmodium berghei [8] = test: Antimalarial activity against chloroquine-sensitive Plasmodium berghei NK-173 infected in Swiss albino mouse assessed as host survival at 38.5 mg/kg, ip qd for 3 days measured on day 30; assay type: functional; settings: NK-173, ip, route intraperitoneal; summary of the method: as §1
Plasmodium berghei [9] = test: Antimalarial activity against chloroquine-sensitive Plasmodium berghei NK-173 infected in Swiss albino mouse assessed as reduction parasitemia at 76.9 mg/kg, […] by Giemsa staining relative to control; assay type: functional; parameters: scale not given: the % may be the effect or the level left; settings: route intraperitoneal
[10] = test system: Trypanosoma brucei brucei; test: Trypanocidal activity against Trypanosoma brucei brucei by drug incubation infectivity test; assay type: functional; settings: read-out: MEC
Mus musculus [11] = test: Toxicity in chloroquine-sensitive Plasmodium berghei NK-173 infected Swiss albino mouse assessed as mortality at 38.5 mg/kg, ip qd for 3 days measured up to 4 days; assay type: organism-based; parameters: dose 38.5 mg/kg, route intraperitoneal; settings: in vivo; summary of the method: as §1
Leishmania donovani [12] = test: Antileishmanial activity against promastigote forms of Leishmania donovani MHOM/ET/67/HU3 after 3 days by MTT assay; assay type: functional, organism-based; settings: MHOM/ET/67/HU3, 72 h
Summary of the method: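 Log-phase promastigotes at 10^6 cells/mL in supplemented M-199. Serial dilutions gave final concentrations of 100 µM to 50 nM, in triplicate. Incubated 3 days at 27 °C, dark, 5% CO2. Viability read by MTT reduction, with Triton X100/HCl lysis and absorbance at 570 nm. IC50 ± SD.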

Plasmodium berghei [13] = test: Antimalarial activity against chloroquine-sensitive Plasmodium berghei NK-173 infected in Swiss albino mouse assessed as quantal survival at 38.5 mg/kg, ip qd for 3 days measured on day 10; assay type: functional, organism-based; parameters: dose 38.5 mg/kg; summary of the method: as §1
Plasmodium berghei [14] = test: Antimalarial activity against chloroquine-sensitive Plasmodium berghei NK-173 infected in Swiss albino mouse assessed as quantal survival at 38.5 mg/kg, ip qd for 3 days measured on day 7; assay type: functional, organism-based; parameters: dose 38.5 mg/kg; summary of the method: as §1
Plasmodium berghei [15] = test: Antimalarial activity against chloroquine-sensitive Plasmodium berghei NK-173 infected in Swiss albino mouse assessed as quantal survival at 38.5 mg/kg, ip administered 4 times per day for 3 days measured on day 8; assay type: functional, organism-based; parameters: dose 38.5 mg/kg; summary of the method: as §1
Plasmodium berghei [16] = test: Antimalarial activity against chloroquine-sensitive Plasmodium berghei NK-173 infected in Swiss albino mouse assessed as quantal survival at 100 mg/kg, ip bid for 3 days measured on day 14; assay type: functional, organism-based; parameters: dose 100 mg/kg; summary of the method: as §1
Plasmodium berghei [17] = test: Antimalarial activity against chloroquine-sensitive Plasmodium berghei NK-173 infected in Swiss albino mouse assessed as quantal survival at 76.9 mg/kg, ip qd for 3 days measured on day 7; assay type: functional, organism-based; parameters: dose 76.9 mg/kg; summary of the method: as §1
Plasmodium falciparum = test: Antimalarial activity against Plasmodium falciparum 3D7 infected in human O positive erythrocytes assessed as reduction of parasite growth after 24 to 44 hrs by Giemsa staining; assay type: functional, organism-based
Summary of the method: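 Sorbitol-synchronized ring-stage 3D7 parasites in O+ erythrocytes (5% v/v suspension, 0.5% parasitemia) exposed to compounds from DMSO stock for 44 h at 37 °C. Growth measured by pLDH ELISA after freeze-thaw hemolysis and by Giemsa thin smears at 24 and 44 h, counting at least 5000 erythrocytes. Expressed as % reduction against medium-only control.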

[18] = Cytotoxicity against Swiss mouse peritoneal macrophages at 20 uM after 5 days by MTT assay; assay type: cell-based, Peritoneal macrophage cell
Summary of the method: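 Thioglycolate-elicited peritoneal macrophages from female Swiss mice, 5 × 10^4/well in RPMI 1640 with 10% FCS, 25 mM Hepes and 2 mM L-glutamine. Washed at 4 h to remove fibroblasts. Drug-containing medium added at 48 h, stopped at day 5. Viability read by MTT.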

Plasmodium berghei [19] = test: Antimalarial activity against chloroquine-sensitive Plasmodium berghei NK-173 infected in Swiss albino mouse assessed as quantal survival at 76.9 mg/kg, ip qd for 3 days measured on day 10; assay type: functional, organism-based; parameters: dose 76.9 mg/kg; summary of the method: as §1
Mus musculus [20] = test: Toxicity in chloroquine-sensitive Plasmodium berghei NK-173 infected Swiss albino mouse assessed as mortality at 38.5 mg/kg, ip administered 4 times per day for 3 days measured up to 4 days; assay type: organism-based; parameters: dose 38.5 mg/kg, route intraperitoneal; settings: in vivo; summary of the method: as §1
Plasmodium berghei [21] = test: Antimalarial activity against chloroquine-sensitive Plasmodium berghei NK-173 infected in Swiss albino mouse assessed as reduction parasitemia at 38.5 mg/kg, ip qd […] by Giemsa staining relative to control; assay type: functional; parameters: scale not given: the % may be the effect or the level left; settings: route intraperitoneal
Summary of the method: (§2)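 Four-day Peters test in female Swiss albino mice (18–20 g), groups of 10. Infected i.v. on day 0 with 10^6 parasitized RBC in 0.2 ml PBS, then dosed i.p. on days 0–3, stopped if toxicity appeared. Parasitemia read from Giemsa-stained tail-blood smears and reported as % reduction at day 4.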

Plasmodium berghei [22] = test: Antimalarial activity against chloroquine-sensitive Plasmodium berghei NK-173 infected in Swiss albino mouse assessed as host survival at 100 mg/kg, ip bid for 3 days measured on day 30; assay type: functional; settings: NK-173, ip, route intraperitoneal; summary of the method: as §1
Plasmodium berghei [23] = test: Antimalarial activity against chloroquine-sensitive Plasmodium berghei NK-173 infected in Swiss albino mouse assessed as host survival at 38.5 mg/kg, ip administered 4 times per day for 3 days measured on day 30; assay type: functional; settings: NK-173, ip, route intraperitoneal; summary of the method: as §1
Plasmodium berghei [24] = test: Antimalarial activity against chloroquine-sensitive Plasmodium berghei NK-173 infected in Swiss albino mouse assessed as quantal survival at 76.9 mg/kg, ip qd for 3 days measured on day 14; assay type: functional, organism-based; parameters: dose 76.9 mg/kg; summary of the method: as §1
Plasmodium berghei [25] = test: Antimalarial activity against chloroquine-sensitive Plasmodium berghei NK-173 infected in Swiss albino mouse assessed as quantal survival at 38.5 mg/kg, ip qd for 3 days measured on day 14; assay type: functional, organism-based; parameters: dose 38.5 mg/kg; summary of the method: as §1
Plasmodium berghei [26] = test: Antimalarial activity against chloroquine-sensitive Plasmodium berghei NK-173 infected in Swiss albino mouse assessed as reduction parasitemia at 51.5 mg/kg, ip treated […] by Giemsa staining relative to control; assay type: functional; parameters: scale not given: the % may be the effect or the level left; settings: route intraperitoneal; summary of the method: as §2
Plasmodium berghei [27] = test: Antimalarial activity against chloroquine-sensitive Plasmodium berghei NK-173 infected in Swiss albino mouse assessed as quantal survival at 51.5 mg/kg, ip administered 4 times per day for 3 days measured on day 7; assay type: functional, organism-based; parameters: dose 51.5 mg/kg; summary of the method: as §1
Mus musculus [28] = test: Toxicity in chloroquine-sensitive Plasmodium berghei NK-173 infected Swiss albino mouse assessed as mortality at 51.5 mg/kg, ip administered 4 times per day for 3 days measured up to 4 days; assay type: organism-based; parameters: dose 51.5 mg/kg, route intraperitoneal; settings: in vivo; summary of the method: as §1
Plasmodium berghei [29] = test: Antimalarial activity against chloroquine-sensitive Plasmodium berghei NK-173 infected in Swiss albino mouse assessed as host survival at 51.5 mg/kg, ip administered 4 times per day for 3 days measured on day 30; assay type: functional; settings: NK-173, ip, route intraperitoneal; summary of the method: as §1
Plasmodium berghei [30] = test: Antimalarial activity against chloroquine-sensitive Plasmodium berghei NK-173 infected in Swiss albino mouse assessed as quantal survival at 51.5 mg/kg, ip administered 4 times per day for 3 days measured on day 10; assay type: functional, organism-based; parameters: dose 51.5 mg/kg; summary of the method: as §1
Plasmodium berghei [31] = test: Antimalarial activity against chloroquine-sensitive Plasmodium berghei NK-173 infected in Swiss albino mouse assessed as quantal survival at 51.5 mg/kg, ip administered 4 times per day for 3 days measured on day 9; assay type: functional, organism-based; parameters: dose 51.5 mg/kg; summary of the method: as §1
Plasmodium berghei [32] = test: Antimalarial activity against chloroquine-sensitive Plasmodium berghei NK-173 infected in Swiss albino mouse assessed as quantal survival at 51.5 mg/kg, ip administered 4 times per day for 3 days measured on day 14; assay type: functional, organism-based; parameters: dose 51.5 mg/kg; summary of the method: as §1
Plasmodium berghei [33] = test: Antimalarial activity against chloroquine-sensitive Plasmodium berghei NK-173 infected in Swiss albino mouse assessed as quantal survival at 51.5 mg/kg, ip administered 4 times per day for 3 days measured on day 8; assay type: functional, organism-based; parameters: dose 51.5 mg/kg; summary of the method: as §1

## COc1cc(-c2c3nc(c(N4C(=O)CC[C@H]4C(=O)O)c4ccc([nH]4)c(-c4cc(OC)c(OC)c(OC)c4)c4nc(cc5ccc2[nH]5)C=C4)C=C3)cc(OC)c1OC
Mus musculus [1]
  Activity: Non-toxic
Plasmodium berghei [2]
  survival at 76.9 mg/kg: 0%
Leishmania donovani [3]
  Activity: inactive
Mus musculus [4]
  Time: 2 days
Plasmodium berghei [5]
  Survival: inactive
Plasmodium berghei [6]
  Survival: Active
Plasmodium berghei [7]
  Survival: inactive
Plasmodium berghei [8]
  survival at 38.5 mg/kg: 0%
Plasmodium berghei [9]
  Activity: 40%
[10]
  minimal effective concentration: 25 µM
Mus musculus [11]
  Activity: Non-toxic
Leishmania donovani [12]
  IC50: 57.2 µM
Plasmodium berghei [13]
  Survival: inactive
Plasmodium berghei [14]
  Survival: Active
Plasmodium berghei [15]
  Survival: Active
Plasmodium berghei [16]
  Survival: inactive
Plasmodium berghei [17]
  Survival: Active
Plasmodium falciparum
  IC50: 0.02 µM
[18]
  CC50 at 120 h: > 100 µM
Plasmodium berghei [19]
  Survival: inactive
Mus musculus [20]
  Activity: Non-toxic
Plasmodium berghei [21]
  Activity: 0%
Plasmodium berghei [22]
  survival at 100 mg/kg: 0%
Plasmodium berghei [23]
  survival at 38.5 mg/kg: 0%
Plasmodium berghei [24]
  Survival: inactive
Plasmodium berghei [25]
  Survival: inactive

## CCN(CC)CCCC(C)Nc1ccnc2cc(Cl)ccc12 (centres undefined) [CHLOROQUINE]
Plasmodium berghei [26]
  Activity: 100%
Plasmodium berghei [27]
  Survival: Active
Mus musculus [28]
  Activity: Non-toxic
Plasmodium berghei [29]
  survival at 51.5 mg/kg: 100%
Plasmodium berghei [30]
  Survival: Active
Plasmodium berghei [31]
  Survival: Active
Plasmodium berghei [32]
  Survival: Active
Plasmodium berghei [33]
  Survival: Active

From ChEMBL document CHEMBL2417506, “Synthesis and antiprotozoal activity of original porphyrin precursors and derivatives” (Eur J Med Chem, 2013)
